Results reported in ChEMBL document CHEMBL1671856, “Chemical target validation studies of aminopeptidase in malaria parasites using alpha-aminoalkylphosphonate and phosphonopeptide inhibitors” (Antimicrob Agents Chemother, 2008).

How the values were obtained:
[1] = target: T1, Leucine aminopeptidase (Plasmodium falciparum 3D7) (UniProt Q8IL11); assay: Inhibition of leucyl aminopeptidase activity in Plasmodium falciparum 3D7 at 10 uM using Leu-AMC as a substrate by spectrophotometer
T1 sequence (whole entry): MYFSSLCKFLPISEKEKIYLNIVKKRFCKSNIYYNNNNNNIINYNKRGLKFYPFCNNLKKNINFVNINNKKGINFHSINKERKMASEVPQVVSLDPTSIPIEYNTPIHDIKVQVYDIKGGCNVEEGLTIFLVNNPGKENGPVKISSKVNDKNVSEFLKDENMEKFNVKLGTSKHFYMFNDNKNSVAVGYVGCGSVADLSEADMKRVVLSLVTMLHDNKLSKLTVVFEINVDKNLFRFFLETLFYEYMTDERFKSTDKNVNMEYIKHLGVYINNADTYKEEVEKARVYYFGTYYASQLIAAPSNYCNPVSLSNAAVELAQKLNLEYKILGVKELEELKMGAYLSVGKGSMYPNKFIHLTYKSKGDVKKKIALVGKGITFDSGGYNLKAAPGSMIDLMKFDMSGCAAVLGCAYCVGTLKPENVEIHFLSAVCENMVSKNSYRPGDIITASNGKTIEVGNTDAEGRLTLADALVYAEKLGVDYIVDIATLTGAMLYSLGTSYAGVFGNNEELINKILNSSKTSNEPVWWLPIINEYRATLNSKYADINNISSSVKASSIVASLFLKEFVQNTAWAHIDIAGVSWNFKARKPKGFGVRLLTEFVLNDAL
How it was run: (§1)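 Cytosolic extract came from free parasites released from infected erythrocytes, then three freeze-thaw cycles and centrifugation at 12,000 x g, 4°C, 20 min. Extract (25 µg/ml final) was preincubated with 0.1 or 10 µM inhibitor in 50 mM Tris-Cl pH 8.0, with or without 1 mM CoCl2, for 15 min at 37°C. Leu-AMC or Ala-AMC (10 µM final) was added. AMC release was read over 30 min (ex 370/em 440 nm).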

Plasmodium falciparum [2] = assay: Antimalarial activity against Plasmodium falciparum 3D7 infected in O-positive human erythrocytes after 72 hrs; type: functional, organism-based; details: 3D7, 72 h
How it was run: (§2)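 Asynchronous asexual blood-stage P. falciparum 3D7 were cultured in O+ erythrocytes and exposed to compounds for 72 h. Growth was read by the spectrophotometric parasite lactate dehydrogenase absorbance assay. IC50 values were determined graphically from dose-response curves.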

Plasmodium falciparum [3] = assay: Antimalarial activity against Plasmodium falciparum 3D7 infected in O-positive human erythrocytes assessed as growth inhibition by LDH assay; type: functional; how it was run: as §2
[4] = target: T1, Leucine aminopeptidase (Plasmodium falciparum 3D7); assay: Inhibition of leucyl aminopeptidase activity in Plasmodium falciparum 3D7 at 10 uM using Leu-AMC as a substrate by spectrophotometer in presence of 1 mM CoCl2
Plasmodium falciparum [5] = assay: Inhibition of alanyl aminopeptidase activity in Plasmodium falciparum 3D7 at 10 uM using Ala-AMC as a substrate by spectrophotometer; how it was run: as §1
Plasmodium falciparum [6] = assay: Inhibition of alanyl aminopeptidase activity in Plasmodium falciparum 3D7 at 0.1 uM using Ala-AMC as a substrate by spectrophotometer; how it was run: as §1
[7] = target: T1, Leucine aminopeptidase (Plasmodium falciparum 3D7); assay: Inhibition of leucyl aminopeptidase activity in Plasmodium falciparum 3D7 at 0.1 uM using Leu-AMC as a substrate by spectrophotometer in presence of 1 mM CoCl2
[8] = target: T1, Leucine aminopeptidase (Plasmodium falciparum 3D7); assay: Inhibition of leucyl aminopeptidase activity in Plasmodium falciparum 3D7 at 0.1 uM using Leu-AMC as a substrate by spectrophotometer; how it was run: as §1
[9] = Inhibition of porcine kidney leucyl aminopeptidase; design: species or system Sus scrofa
Aminopeptidase N = target: T2, Aminopeptidase N (Sus scrofa, UniProt P15145); assay: Inhibition of pig kidney microsomal aminopeptidase N
T2 sequence (P15145 whole entry): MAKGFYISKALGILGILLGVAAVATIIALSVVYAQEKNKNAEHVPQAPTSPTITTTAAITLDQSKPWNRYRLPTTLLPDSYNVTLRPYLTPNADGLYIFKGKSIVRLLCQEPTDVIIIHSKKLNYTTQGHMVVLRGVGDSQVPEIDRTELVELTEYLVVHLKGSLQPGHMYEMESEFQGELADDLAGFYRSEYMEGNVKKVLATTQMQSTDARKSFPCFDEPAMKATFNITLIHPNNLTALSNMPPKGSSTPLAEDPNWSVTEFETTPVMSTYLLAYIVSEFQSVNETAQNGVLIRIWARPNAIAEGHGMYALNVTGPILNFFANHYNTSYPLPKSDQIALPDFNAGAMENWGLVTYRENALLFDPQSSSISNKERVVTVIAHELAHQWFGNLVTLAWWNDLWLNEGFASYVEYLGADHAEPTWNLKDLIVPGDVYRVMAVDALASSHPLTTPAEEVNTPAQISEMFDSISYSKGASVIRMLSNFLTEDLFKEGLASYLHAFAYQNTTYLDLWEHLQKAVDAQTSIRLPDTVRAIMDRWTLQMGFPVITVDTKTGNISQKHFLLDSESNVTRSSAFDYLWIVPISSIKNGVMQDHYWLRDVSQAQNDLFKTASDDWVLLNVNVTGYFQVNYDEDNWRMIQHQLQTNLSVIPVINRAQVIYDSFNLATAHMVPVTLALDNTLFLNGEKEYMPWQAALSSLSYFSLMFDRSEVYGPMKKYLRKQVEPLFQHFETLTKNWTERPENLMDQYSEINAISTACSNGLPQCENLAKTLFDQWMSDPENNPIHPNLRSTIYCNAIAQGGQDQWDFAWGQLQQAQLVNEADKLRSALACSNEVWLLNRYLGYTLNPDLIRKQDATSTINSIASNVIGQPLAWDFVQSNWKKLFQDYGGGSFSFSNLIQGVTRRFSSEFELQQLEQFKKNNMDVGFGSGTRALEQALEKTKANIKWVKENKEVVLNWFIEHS

Row | SMILES | inhibition [1] | IC50 (Plasmodium falciparum [2]) | inhibition (INH) (Plasmodium falciparum [3]) | other results
1 | CCCC(C)C(N)P(=O)(O)O (stereo in doubt; D31) [listing 1 of 2 here] | 3% | – | – | –
2 | NC(c1cccc(O)c1)P(=O)(O)O (racemic) | 6% | > 256 µM | 34% | –
3 | CCCC(C)C(N)P(=O)(O)O (stereo in doubt; D31) [listing 2 of 2 here] | – | – | 2% | –
4 | CCC(C)C(N)P(=O)(O)O (stereo in doubt; D28) [listing 1 of 2 here] | – | > 256 µM | 22% | –
5 | NC(c1ccc2ccccc2c1)C(O)P(=O)(O)O (configuration not stated) | 17% | > 128 µM | 11% | –
6 | COc1ccc(C(N)P(=O)(O)O)cc1OC (racemic) | 71% | 53 µM | – | inhibition [4]: 70%; inhibition at 10 µM (Plasmodium falciparum [5]): 76%; inhibition at 0.1 µM (Plasmodium falciparum [6]): 0%; inhibition [7]: 20%; inhibition [8]: 6%
7 | N[C@H](C1CCCCC1)P(=O)(O)O | 8% | > 256 µM | 7% | Ki [9]: 6.96 µM; Ki (Aminopeptidase N): > 2000 µM
8 | NC(Cc1ccc(O)cc1)P(=O)(O)O (racemic) | 8% | > 256 µM | 1% | –
9 | NC(c1ccccc1)C(O)P(=O)(O)O (configuration not stated) | 5% | > 256 µM | 0% | –
10 | CC(CCNC(=O)C(N)Cc1ccccc1)P(=O)(O)O (configuration not stated) | 4% | 135 µM | – | inhibition [4]: 0%; inhibition at 10 µM (Plasmodium falciparum [5]): 0%; inhibition at 0.1 µM (Plasmodium falciparum [6]): 0%; inhibition [7]: 1%; inhibition [8]: 0%
11 | NC(C1CCC1)P(=O)(O)O (racemic) | 6% | > 256 µM | 8% | –
12 | CCCCC(CC)C(N)P(=O)(O)O (stereo in doubt; D33) [listing 1 of 2 here] | – | > 256 µM | 17% | –
13 | CC(C)C[C@H](N)P(=O)(O)O [LEUCINE PHOSPHONIC ACID] | 15% | > 128 µM | 30% | inhibition [4]: 52%; inhibition at 10 µM (Plasmodium falciparum [5]): 24%; inhibition at 0.1 µM (Plasmodium falciparum [6]): 0%; inhibition [7]: 9%; inhibition [8]: 0%
14 | CCC(C)C(N)P(=O)(O)O (stereo in doubt; D29) [listing 1 of 2 here] | – | – | 0% | –
15 | CCC(C)C(N)P(=O)(O)O (stereo in doubt; D28) [listing 2 of 2 here] | 9% | – | – | –
16 | CC(C)C(NC(=O)C(N)Cc1ccccc1)P(=O)(O)O (configuration not stated) | 12% | > 256 µM | 7% | –
17 | CC(C)C[C@@H](N)P(=O)(O)O | 2% | > 256 µM | 1% | Ki (Aminopeptidase N): 53 µM
18 | CCC(C)C(N)C(O)P(=O)(O)O (configuration not stated) | 5% | > 256 µM | 1% | –

Row | SMILES | inhibition [1] | IC50 (Plasmodium falciparum [2]) | inhibition (INH) (Plasmodium falciparum [3]) | other results
19 | NC(CC1CCCC1)P(=O)(O)O (racemic) | 37% | > 256 µM | 17% | –
20 | CCC(CC)[C@H](N)P(=O)(O)O | 10% | > 256 µM | 15% | –
21 | CCCC(C)C(N)P(=O)(O)O (stereo in doubt; D30) [listing 1 of 2 here] | – | > 256 µM | 14% | –
22 | NC(CCc1ccccc1)P(=O)(O)Oc1ccccc1 (racemic) | 90% | 25 µM | – | inhibition [4]: 73%; inhibition at 10 µM (Plasmodium falciparum [5]): 92%; inhibition at 0.1 µM (Plasmodium falciparum [6]): 12%; inhibition [7]: 19%; inhibition [8]: 8%
23 | CCC(CC)[C@@H](N)P(=O)(O)O | 6% | > 256 µM | 0% | –
24 | NC(C1CC1)P(=O)(O)O (racemic) | 6% | > 256 µM | 0% | –
25 | CCCCC(CC)C(N)P(=O)(O)O (stereo in doubt; D33) [listing 2 of 2 here] | 11% | – | – | –
26 | COc1ccc(C(N)P(=O)(O)O)cc1 (racemic) | 43% | 57 µM | – | inhibition [4]: 73%; inhibition at 10 µM (Plasmodium falciparum [5]): 52%; inhibition at 0.1 µM (Plasmodium falciparum [6]): 2%; inhibition [7]: 38%; inhibition [8]: 2%
27 | CCCCC(CC)C(N)P(=O)(O)O (stereo in doubt; D32) [listing 1 of 2 here] | 1% | – | – | –
28 | COc1ccc(C(N)P(=O)(O)O)cc1O (racemic) | 39% | 65 µM | – | inhibition [4]: 71%; inhibition at 10 µM (Plasmodium falciparum [5]): 43%; inhibition at 0.1 µM (Plasmodium falciparum [6]): 0%; inhibition [7]: 46%; inhibition [8]: 5%
29 | Cl.NC(Cc1ccccc1)C(=O)NCCC(O)P(=O)(O)O (configuration not stated) | 9% | > 256 µM | 10% | –
30 | CCCCC(CC)C(N)P(=O)(O)O (stereo in doubt; D32) [listing 2 of 2 here] | – | – | 0% | –
31 | CCC(C)C(N)P(=O)(O)O (stereo in doubt; D29) [listing 2 of 2 here] | 9% | – | – | –
32 | NC(c1ccc(O)cc1)P(=O)(O)O (racemic) | 8% | > 256 µM | 14% | –
33 | CCCC(C)C(N)P(=O)(O)O (stereo in doubt; D30) [listing 2 of 2 here] | 11% | – | – | –
34 | NC(c1ccc(O)c(O)c1)P(=O)(O)O (racemic) | 7% | > 256 µM | 5% | –
35 | CC(C)C[C@H](N)[C@@H](N)P(=O)(O)O | 6% | > 256 µM | 14% | –
